Assay outcomes deposited in PubChem by several laboratories.
UCH37 inh – inhibitors of human UCH37 deubiquitinase, primary screen, biochemical, Ub-AMC cleavage, fluorescence; Ubiquitin carboxyl-terminal hydrolase isozyme L5 (Homo sapiens), Q9Y5K5; purified proteasome/UCH37; inhibition, % (concentration not given with the values); actives 0.33% (n = 330,000);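 active = mean inhibition over replicate wells above about 20%, limit read from the data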;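 also: 0% = compound-free wells with enzyme and 100% = wells lacking proteasome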
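Material: human UCH37 enzyme supplied as purified proteasome complex. Measure: % inhibition of Ub-AMC cleavage fluorescence. Medium: pH 7.4 Tris-HCl (50 mM) with ovalbumin, ATP-MgCl2, DTT. Times: 30 min preincubation with enzyme, 25 min cleavage at room temperature. Detection: AMC fluorescence intensity at 355/460 nm.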
FAS TE block – FAS thioesterase domain inhibitors, primary screen, biochemical, fluorescence intensity, uHTS; Fatty acid synthase (Homo sapiens), P49327; recombinant FAS-TE, OMFH fluorogenic substrate, fluorescence endpoint; inhibition, % at 15 µM; actives 0.67% (n = 360,000); AID 602261, 2012;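 active = compounds whose normalised, plate-corrected inhibition of enzyme fluorescence in the single-dose primary screen is 50% or more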;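 also: 0% = DMSO with enzyme and 100% = substrate without enzyme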
HDAC3 inh – HDAC3 deacetylase inhibitors, primary screen, biochemical, fluorescence, cell-free homogeneous; AID 2718, 2010; recombinant HDAC3, fluorogenic peptide/trypsin coupled; inhibition, % at 8.3 µM; Histone deacetylase 3 (Homo sapiens), O15379; actives 0.15% (n = 320,000); in the data active = inhibition above about 26%, passing the limit was not always enough
Rtt109 Vps75 – inhibitors of C. albicans Rtt109/Vps75 HAT, primary screen, biochemical, ThioGlo CoA-SH fluorescence, plate reader. AID 540336, 2011. purified Rtt109/Vps75, 4 h. actives 0.16% (n = 330,000). Histone acetyltransferase RTT109 (Candida albicans (strain SC5314 / ATCC MYA-2876)), …. inhibition, % at 34.9 µM;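 active = inhibition of at least 50% in every replicate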
Target sequence (Q5AAJ8 whole entry, looked up): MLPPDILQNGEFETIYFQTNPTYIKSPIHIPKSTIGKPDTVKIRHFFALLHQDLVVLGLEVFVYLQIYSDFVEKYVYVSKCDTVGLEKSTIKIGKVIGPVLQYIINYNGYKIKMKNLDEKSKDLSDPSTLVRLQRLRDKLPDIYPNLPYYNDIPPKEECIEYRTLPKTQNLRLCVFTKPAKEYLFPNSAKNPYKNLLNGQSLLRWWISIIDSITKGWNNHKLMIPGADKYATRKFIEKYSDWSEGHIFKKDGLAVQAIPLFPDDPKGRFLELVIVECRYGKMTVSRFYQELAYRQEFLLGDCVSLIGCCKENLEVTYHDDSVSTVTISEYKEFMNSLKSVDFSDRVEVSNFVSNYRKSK
ALR H2O2 inh – inhibitors of human ALR sulfhydryl oxidase, primary screen, biochemical, H2O2 detection, HRP-luminol luminescence, single point; FAD-linked sulfhydryl oxidase ALR (Homo sapiens), P55789; actives 3.8% (n = 290,000); purified ALR, DTT oxidation; inhibition, % (test concentration not listed);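 active = mean replicate inhibition above about 79%, with every replicate also reaching it, limit read from the data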
Target sequence (P55789 whole entry, looked up): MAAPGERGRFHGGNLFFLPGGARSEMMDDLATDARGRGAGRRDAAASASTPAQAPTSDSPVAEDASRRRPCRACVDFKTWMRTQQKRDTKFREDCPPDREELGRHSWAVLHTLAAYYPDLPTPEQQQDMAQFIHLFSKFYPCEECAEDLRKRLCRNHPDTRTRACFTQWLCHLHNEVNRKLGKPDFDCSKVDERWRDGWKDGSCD
M18AAP inhibitor – PfM18AAP inhibitors, malaria aminopeptidase, primary screen, biochemical, QFRET, recombinant enzyme; inhibition, % at 7.35 µM; H-Glu-NHMec fluorogenic cleavage; AID 1822, 2009; actives 1.2% (n = 290,000); M18 aspartyl aminopeptidase (Plasmodium falciparum 3D7);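 active = inhibition above the campaign mean inhibition over all tested compounds plus 3 SD, cut at about 28% in these data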;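 also: 0% = plate median of test compound wells and 100% = 2 mM ZnCl2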
* hit, by the source's call; ? = inconclusive; nt = not tested or not shown. The list is not random: actives were taken first. Their share in the collection is about 4.6%.

SMILES | UCH37 inh | FAS TE block | HDAC3 inh | Rtt109 Vps75 | ALR H2O2 inh | M18AAP inhibitor
COc1cc(/C=C(\C#N)C(=O)Nc2cccc(C(=O)O)c2)ccc1OCc1ccc(F)cc1 | 4.5 | 19.6 | 2.0 | 22.7 | 6.9 | -9.3
COC(=O)C1C(C(C)C)N(c2ccccc2)OC1(C)O (stereo unspecified) | 1.0 | -8.0 | 4.4 | -0.4 | 86.0* | -0.3
COc1ccc(C=NNc2nnc(C)n2N)cc1OC(C)=O | 6.8 | nt | nt | nt | nt | nt
CC(=NNC(=O)c1csc(C)c1C)c1ccc(Cl)s1 | 1.6 | nt | nt | nt | nt | nt
COc1ccc(C=NNC(=S)SC)cc1OC | 5.9 | nt | nt | nt | nt | nt
Nc1nonc1-n1nnc(C(=O)NN=Cc2ccccn2)c1-c1ccccc1 | 1.1 | nt | nt | nt | nt | nt
CN(C)c1ccc(/C=C/c2nnnn2-c2ccccc2)cc1 | -77.1 | 9.5 | -6.5 | -102.5 | 98.6* | 3.8
Cc1cc(NCCOCCO)n2ncc(-c3ccc(Cl)cc3)c2n1 | -71.1 | 8.3 | 4.6 | -11.5 | 98.2* | 4.6
CCc1ccc(CCC(=O)Nc2ccc(Cl)cc2)o1 | 0.7 | 10.2 | 1.6 | 6.6 | 77.7* | -0.4
COc1ccccc1N(Cc1ccccc1)S(=O)(=O)c1cccc(C(=O)O)c1 | -0.3 | -6.1 | -2.9 | 2.4 | 2.5 | -1.2
Cn1c(=O)n(C)c2cc(S(=O)(=O)Nc3cc(Cl)ccc3O)ccc21 | 7.3 | -7.3 | 0.0 | 1.6 | 98.4* | 1.2
CC(=O)N1CCN(c2ccc(NCc3ccc(F)cc3)cc2)CC1 | 0.3 | -4.5 | 2.9 | -1.9 | 98.8* | 2.8
CCN(CC(=O)Nc1ccc(OC)cc1)C(=O)c1cc([N+](=O)[O-])ccc1N1CCOCC1 | 7.6 | 28.1 | 5.4 | 0.9 | -14.5 | nt
O=C(/C=C/c1ccco1)NC(=S)NNC(=O)c1ccco1 | 11.9 | -8.3 | 11.2 | -6.9 | 97.9* | 17.0
COc1ccc(N2CCN(C(=O)CCN3C(=S)NC(C)(C)CC3C)CC2)cc1 (stereo unspecified) | -2.4 | -4.9 | -12.4 | 0.0 | 88.4* | 0.3
CCCc1cc(=O)[nH]c(SCC(=O)Nc2ccc(C)c(S(=O)(=O)N3CCCCC3)c2)n1 | -2.7 | -1.4 | 3.2 | 2.7 | -3.1 | nt
CN1c2ccsc2/C(=N/Nc2ccccc2)CS1(=O)=O | nt | 12.5 | -1.8 | -0.1 | 98.9* | 19.4
CC(C)OC(=S)NC(=NS(=O)(=O)c1ccccc1)c1ccccc1 | -0.6 | nt | nt | nt | nt | nt
Cc1ccnc(NC(c2ccccn2)c2c(C)[nH]c3ccccc23)c1 (stereo unspecified) | 2.6 | -2.5 | 10.6 | -4.0 | 98.1* | 5.4
Cc1nnc(NN=Cc2ccc([N+](=O)[O-])cc2)n1N | 13.2 | nt | nt | nt | nt | nt
COc1ccc(C(=O)n2cnc3ccccc32)cc1 | 0.4 | -2.9 | 33.2* | 12.2 | 26.2 | -3.1
COc1ccc(/C=N\Nc2ccc([N+](=O)[O-])cc2)c(C(=O)O)c1OC | nt | -8.1 | 10.2 | 5.0 | 98.3* | 13.2
O=C(O)c1ccc(/C=N/n2c(C3CCCCC3)n[nH]c2=S)cc1 | nt | -3.8 | 6.1 | 5.1 | 97.6* | 29.5*
CCCc1nc2c(s1)CCc1onc(-c3cccc([N+](=O)[O-])c3)c1-2 | 31.7* | 14.2 | -3.4 | 4.9 | nt | nt
CCN(CC)CCC(c1ccc(OC)cc1)c1c(O)cc(OC)cc1OC (stereo unspecified) | 0.6 | -6.7 | 0.4 | 1.1 | nt | nt
SMILES | UCH37 inh | FAS TE block | HDAC3 inh | Rtt109 Vps75 | ALR H2O2 inh | M18AAP inhibitor
Cc1nc2ccccn2c1C(=O)NN=Cc1ccc([N+](=O)[O-])o1 | 18.4 | nt | nt | nt | nt | nt
NC(=O)c1ccc(C(=O)NN=C(Cc2ccccc2)c2ccccc2)cc1 | 3.0 | nt | nt | nt | nt | nt
CC(CCc1ccccc1)NC(=O)CN1CCSc2ccccc21 (stereo unspecified) | -0.1 | 21.4 | 1.0 | 1.0 | 98.9* | 3.9
CN(c1ccccc1)c1ccc(/C=C(/CCC(=O)O)c2nc3ccccc3s2)cc1[N+](=O)[O-] | 13.2 | 1.2 | nt | 3.9 | nt | nt
C=CCn1c(SCC(=O)OCc2ccccc2)nc2c1c(=O)n(C)c(=O)n2C | 7.4 | -3.3 | 2.5 | nt | -7.3 | 1.9
CN(C)Cc1c(O)ccc2occ(C(=O)c3ccccc3)c12 | 6.1 | -7.9 | -7.7 | 3.9 | -49.9 | 18.1
O=C(Oc1cccc(C(=S)N2CCCCC2)c1)c1ccccc1 | -1.6 | 20.0 | -0.3 | 2.1 | -8.0 | -0.3
O=C(O)CC1S/C(=N/N=C/c2ccc(-c3ccccc3[N+](=O)[O-])o2)NC1=O (stereo unspecified) | nt | -2.1 | 1.8 | 17.9 | 98.0* | 25.5
Oc1ccccc1N1CCN(c2nnnn2-c2ccccc2)CC1 | 0.6 | -4.1 | 1.9 | -0.6 | 99.2* | 6.8
COc1cc(OC)c(C2Nc3ccccc3NC3=C2C(=O)CC(C)(C)C3)cc1OC (stereo unspecified) | 9.6 | -4.5 | 1.0 | -0.1 | 87.3* | 3.6
CCOc1cc(C=NNC(=O)c2cccc(S(=O)(=O)N3CCCC3)c2)ccc1O | 11.2 | -4.1 | 8.5 | -5.3 | 95.1* | nt
O=C(CN1C(=O)/C(=C/c2cccc(Cl)c2)SC1=S)NC1C=CS(=O)(=O)C1 (stereo unspecified) | 6.7 | 1.0 | 4.7 | 4.0 | 6.0 | 30.4*
CC1CCCCC1=NNc1ccc(S(N)(=O)=O)cc1[N+](=O)[O-] (stereo unspecified) | 4.6 | nt | nt | nt | nt | nt
CCCCCC=NNC(=O)c1[nH]c2ccc([N+](=O)[O-])cc2c1C | 0.9 | nt | nt | nt | nt | nt
O=C(O)CC/C(=C\c1cc([N+](=O)[O-])ccc1Cl)c1nc2ccccc2s1 | 7.6 | 16.6 | 4.6 | 6.8 | 96.4* | 22.3
CNC(=S)NN=Cc1cn(Cc2ccc(C)cc2)c2ccccc12 | 0.9 | nt | nt | nt | nt | nt
COc1cc(/C=N/NC(=O)c2cc(-c3c(C)nn(-c4ccccc4)c3C)n[nH]2)ccc1O | nt | -5.2 | ? | nt | 83.5* | 3.5
CC(=NNC(=O)C1COc2ccccc2O1)c1ccc(N2CCOCC2)cc1 (stereo unspecified) | -0.6 | nt | nt | nt | nt | nt
Cc1ccc(Nc2c(-c3ccccn3)nc3cccc(C)n23)cc1 | -0.9 | -0.5 | 5.6 | -8.2 | 98.9* | 3.8
Cc1cccc(C(=O)Oc2ccc(C=NNC(=O)Cc3ccc([N+](=O)[O-])cc3)cc2)c1 | 1.2 | nt | nt | nt | nt | nt
COc1ccc(Cc2nc3ccccc3n2CC(=O)NN=Cc2ccc(O)cc2)cc1OC | 5.9 | nt | nt | nt | nt | nt
COC(=O)[C@H](Cc1ccccc1)NC(=O)N1CCN(c2ccccc2)CC1 | 2.9 | -0.3 | 10.7 | -10.7 | 85.4* | 0.2
COc1ccc(C=NNC(=O)CC(=O)Nc2cccc(Cl)c2)cc1OC | 0.8 | nt | nt | nt | nt | nt
O=C(NCc1ccccc1Cl)C1CCCN(S(=O)(=O)c2cnc[nH]2)C1 (stereo unspecified) | 3.7 | -6.5 | 2.1 | -0.5 | 93.6* | -6.9
N=C1/C(=C/c2ccco2)C(=O)N=C2SC(CC(=O)N3CCCC3)=NN12 | 18.6 | -2.7 | 3.4 | -2.7 | 10.0 | 7.7
COc1ccccc1C(=O)N1CCN=C1SC | 4.4 | -3.8 | -7.1 | -2.7 | -12.9 | 1.5
C/C(CC(=O)Nc1ccc(N(C)C)cc1)=N\NC(=O)c1ccccn1 | nt | -3.0 | 0.6 | -2.2 | 96.1* | 10.0
CCN(CC)c1ccc(CNc2nnnn2C)cc1 | 3.8 | -4.8 | 4.4 | -0.7 | 99.0* | -10.7
